M18AAP inhibitor = PfM18AAP enzyme inhibition. inhibition, % at 7.35 µM. recombinant PfM18AAP, H-Glu-NHMec fluorogenic cleavage. actives 1.2% (n = 290,000);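 active means inhibition above the campaign mean inhibition over all tested compounds plus 3 SD, cut at about 28% in these data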
FXN GAA850 act = increases GAA850 frataxin promoter reporter activity | activation, % at 6 µM | HEK293 lucGAA850 FXN promoter luciferase reporter, 24 h; percent of 10 µM SAHA response | actives 0.56% (n = 360,000);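 active means activation above the average of all compounds screened plus 3 SD, cutoff fixed separately per campaign, cut at about 7.5% in these data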
CTSL1 counter = cathepsin L1 inhibition, PFM18AAP counter-screen | AID 1906 | recombinant F. hepatica cathepsin L1, Z-Leu-Arg-MCA fluorescence | inhibition, % at 5.96 µM | actives 0.49% (n = 300,000);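 active means inhibition above the mean of all tested compounds plus 3 SD, set per screening campaign, cut at about 17% in these data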
SENP1 inh = blocks the human SENP1 SUMO protease catalytic domain; Q9P0U3; recombinant SENP1 catalytic domain, CyPet-SUMO1-YPet FRET cleavage; inhibition, % at 10 µM; actives 0.21% (n = 360,000);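 active means inhibition at least 30% at 10 µM, raw YFP signal under a set limit, fluorescence ratio 0.5 to 1.5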
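Assay system: hSENP1 catalytic domain, recombinant. Amount: SENP1 enzyme, 20 pM final. Schedule: 50 min reaction, RT, dark. Technique: FRET, CFP and YFP emission. Control set: no-enzyme wells low, DMSO-plus-enzyme wells high control.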
HDAC3 inhib = blocks human histone deacetylase 3; O15379; recombinant HDAC3, fluorogenic peptide/trypsin coupled, fluorescence; inhibition, % at 8.3 µM; actives 0.15% (n = 320,000); in the data active means inhibition above about 26%, passing the limit was not always enough; inconclusive means no clear call, values can overlap the other calls
AHR activator = activates the human aryl hydrocarbon receptor. P35869. AHR-responsive luciferase reporter cells, luminescence. activation, % at 5 µM. actives 2.5% (n = 320,000); in the data active means activation above about 47%
A number is an active result; - = inactive; ? = inconclusive; . = not tested or not shown. Compounds with a hit are over-represented: about 4.2% of the library has one in this group of screens.

SMILES	M18AAP inhibitor	FXN GAA850 act	CTSL1 counter	SENP1 inh	HDAC3 inhib	AHR activator
COCCCn1c(=NC(=O)c2ccncc2)c(C#N)cc2c(=O)n3cccc(C)c3nc21	-	-	-	-	-	59
Cc1cc(C(=O)COc2ccccc2C(N)=O)c(C)n1C1CC1	-	-	-	-	-	-
C[C@]12C=CC(=O)C=C1CC[C@@H]1[C@@H]2C(=O)C[C@@]2(C)[C@H]1CC[C@]2(O)C(=O)COC(=O)CCC(=O)O	-	-	-	-	-	-
CCCCNC(=O)CSc1nc2ccc(N3CCOCC3)cc2c(=O)n1CCc1ccccc1	-	-	-	-	-	58.3
CCOC(=O)c1c(-c2cccc3ccccc23)csc1NC(=O)C1C2CCC(O2)C1C(=O)O (stereo unspecified)	-	-	-	-	-	-
O=C(c1ccco1)N1CCN(c2ncnc3c(-c4ccccc4)nsc23)CC1	-	-	-	-	-	66.3
Cc1ccc2[nH]c3c(NCc4ccco4)ncnc3c2c1	-	-	-	-	-	57
CC(=O)N1CCC(=NNc2nc3ccccc3s2)CC1	-	-	-	-	-	-
OC[C@H]1O[C@@H](c2nc3ccc(-c4nc(-c5cccs5)no4)cc3[nH]2)C[C@@H]1O	.	-	.	-	.	.
Cc1cccn2cc(-c3ccccc3)nc12	-	-	-	-	-	-
CC1C/C(=N\NC(=S)NCc2ccccc2)CC(C)(C)C1 (stereo unspecified)	-	-	-	-	-	-
Clc1ccc(/C=N/Nc2nnc(-c3ncc[nH]3)c3ccccc23)cc1	-	-	-	-	-	76
O=C(NC1CCc2ccccc21)c1cc(COc2cncc(Cl)c2)on1 (stereo unspecified)	-	-	-	-	-	55.4
CC(=O)c1ccc(NC(=S)N2CCCC2)cc1	-	-	.	-	-	.
CC1CC(C)CN(C(=O)c2cc3ccccc3o2)C1 (stereo unspecified)	.	-	-	-	-	58
COc1ccc(OC)c(NC(=O)/C=C/c2ccccc2[N+](=O)[O-])c1	-	-	-	-	-	70.9
Nc1ccc2c(c1)[nH]c(=O)c1cc(N)ccc12	.	-	.	-	.	.
CC1Sc2n(c3ccccc3[n+]2C)N=C1c1ccccc1 (stereo unspecified)	-	-	-	-	-	74
Cc1ccc(C(=O)Nc2nc3ccccc3n2CCN2CCCC2)cc1	-	-	-	-	-	47.1
CCC(C)C(NC(=O)OC(C)(C)C)C(=O)NCc1ccco1 (stereo unspecified)	-	-	20.0	-	-	-
COc1ccc(C(O)c2nc(-c3cncnc3)cs2)cc1 (stereo unspecified)	.	-	.	-	.	.
O=C(c1cc(Cl)nc2ccccc12)N1CCN(S(=O)(=O)c2cccc(C(F)(F)F)c2)CC1	.	-	-	-	-	-
CC1CCC(C(=O)NC(C(=O)NCCN2CCC(C)CC2)C(C)C)CC1 (stereo unspecified)	-	-	.	-	.	.
O=C(NNC(=O)c1sccc1-n1cccc1)c1cccs1	-	-	-	-	-	47.1
CCSc1nsc(NC(=O)Nc2ccccc2F)n1	-	-	-	-	-	78.2
SMILES	M18AAP inhibitor	FXN GAA850 act	CTSL1 counter	SENP1 inh	HDAC3 inhib	AHR activator
CC(=O)Nc1ccc(-c2ccnc3c2CC(C)(C(=O)Nc2cccc(Oc4ccccc4)c2)O3)cc1 (stereo unspecified)	.	-	.	-	.	.
CCOc1cc(N2CCOCC2)c(OCC)cc1NC(=O)CN1C(=O)NC(C)(C2CC2)C1=O (stereo unspecified)	-	-	37	-	-	-
Cc1ccc(C(=O)Nc2cccnc2)cc1S(=O)(=O)N1CCCC1	-	-	-	-	-	53.7
Clc1nc2c(-c3ccccc3)nnn2c2ccccc12	-	-	-	-	-	52.5
CN(C)S(=O)(=O)c1cccc(NC(=O)c2ccc(COc3ccccc3)cc2)c1	-	-	-	-	.	-
CCc1ccc2c(c1)NC(=O)C2(C)Cc1ccc(Cl)s1 (stereo unspecified)	.	-	.	-	.	.
COc1ccc(CN2CCNC(=O)C2CC(=O)NCC(C)(C)N2CCOCC2)cc1C (stereo unspecified)	-	-	-	-	-	61.0
CCCCn1nnnc1C(c1cc2ccccc2o1)N1CCN(c2ncccc2C#N)CC1 (stereo unspecified)	.	.	.	-	.	.
CCC(=O)N1CCc2cc(S(=O)(=O)CCC(=O)NCc3ccccc3OC)ccc21	-	-	-	-	-	-
